Laboratory results taken from ChEMBL document CHEMBL4706701, “Synthesis and biological activity of selenopsammaplin A and its analogues as antitumor agents with DOT1L inhibitory activity” (Bioorg Med Chem, 2021).
Active and inactive are the calls of the source. No cut-off for these calls is given here.

How the values were obtained:
[1] = test system: MDA-MB-231; assay: Antitumor activity against human MDA-MB-231 cells xenografted in BALB/c nu mouse assessed as tumor growth inhibition at 5 mg/kg, ip administered thrice per week for 38 days by caliper method relative to control; format: functional; conditions: MDA-MB-231, ip, 912 h, time 38 day, read-out: TGI
How it was run: (§1)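 Female BALB/c-nu mice (5–6 wk) given 1 × 10⁷ luciferase-expressing MDA-MB-231 cells in 50:50 DMEM/Matrigel into the fourth fat pad; randomized after 10 days (six per group). Dosed ip in EtOH/Cremophor/saline (5:5:90) three times weekly for 38 days. Tumor L, W, H measured by caliper, volume = LWH/2; body weight weekly; tumors excised and weighed at termination.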

[2] = test system: SK-HEP1; assay: Cytotoxicity against human SK-HEP1 cells assessed as reduction in cell viability by SRB assay; format: functional, cell-based
How it was run: (§2)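 Cells seeded in 96-well plates and exposed to compounds for the stated times. Zero-day controls were incubated 30 min. Cells were fixed and stained with 0.4% SRB in 1% acetic acid, and bound dye was dissolved in 10 mM Tris (pH 10.0). A515 was read, and IC50 was calculated by non-linear regression.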

[3] = test system: MDA-MB-231; assay: Antimetastatic activity against human MDA-MB-231 cells xenografted in BALB/c nu mouse assessed as up regulation of E-cadherin expression in tumor tissue at 5 to 15 mg/kg, ip administered thrice per week for 38 days measured 1 week post last dose by H and E staining based immunohistochemical analysis; format: functional, organism-based; conditions: dose 5-15 mg/kg, time 45.0 day
How it was run: (§3)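 Tumors and lungs from orthotopic MDA-MB-231/Luc nude mice (ip dosing three times weekly, 38 days) fixed in 4% PFA, paraffin-embedded, sectioned, antigen-retrieved. Lungs H&E-stained for metastatic cells; tumor sections immunostained for Ki67, H3K79me2, E-cadherin, vimentin with HRP detection, hematoxylin counterstain, imaged at 200×.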

[4] = test system: MDA-MB-231; assay: Down regulation of ZEB1 mRNA expression in human MDA-MB-231 cells at 50 to 200 nM measured after 24 hrs by RT-PCR analysis; format: functional, cell-based; conditions: dose 50-200 nM
[5] = test system: MDA-MB-231; assay: Up regulation of CDH1 mRNA expression in human MDA-MB-231 cells at 50 to 200 nM measured after 24 hrs by RT-PCR analysis; format: functional, cell-based; conditions: dose 50-200 nM
[6] = test system: MDA-MB-231; assay: Antimetastatic activity against human MDA-MB-231 cells xenografted in BALB/c nu mouse assessed as reduction in metastatic cells in lung tissue at 5 to 15 mg/kg, ip administered thrice per week for 38 days measured 1 week post last dose by H and E staining based immunohistochemical analysis; format: functional, organism-based; conditions: dose 5-15 mg/kg, time 45.0 day; how it was run: as §3
[7] = test system: MDA-MB-231; assay: Antitumor activity against human MDA-MB-231 cells xenografted in ip dosed BALB/c nu mouse assessed as down regulation of H3K79me2 expression in tumor tissue administered thrice per week for 38 days measured 1 week post last dose by Western blot analysis; format: functional, organism-based; conditions: dose 5-15 mg/kg, time 45.0 day
How it was run: (§4)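 Frozen tumor portions from the orthotopic MDA-MB-231 nude mouse study homogenized in complete lysis buffer; protein by Bradford assay. Western blotting for H3K79me2, E-cadherin and vimentin, β-actin internal control, band intensities semi-quantified; three separate experiments.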

[8] = test system: MDA-MB-231; assay: Antimigratory activity in human MDA-MB-231 cells assessed as suppression of wound closure after 24 hrs by microscopic analysis; format: functional, cell-based; conditions: dose 50-400 nM
How it was run: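 MDA-MB-231 monolayers at 80–90% confluence scratched with a pipette tip, washed with PBS, then kept 24 h in medium with 1% FBS plus compound at various concentrations. Wounds photographed at 0 and 24 h; area measured by image analysis and expressed as wound healing (%) relative to the 0 h area. Mean ± SD (n = 3), three separate experiments.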

[9] = test system: MDA-MB-231; assay: Antimetastatic activity against human MDA-MB-231 cells xenografted in BALB/c nu mouse assessed as reduction in luciferase signal in tumor site at 5 to 15 mg/kg, ip administered thrice per week for 38 days measured 1 week post last dose by luciferase based imaging analysis; format: functional, organism-based; conditions: dose 5-15 mg/kg, time 45.0 day
How it was run: (§5)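 Orthotopic luciferase-expressing MDA-MB-231 model in female BALB/c-nu mice, ip dosing in EtOH/Cremophor/saline (5:5:90) three times weekly for 38 days. One week later anesthetized mice imaged by IVIS 15 min after D-luciferin (150 mg/kg in PBS); lungs and other organs then excised and imaged ex vivo.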

[10] = test system: MDA-MB-231; assay: Antimetastatic activity against human MDA-MB-231 cells xenografted in BALB/c nu mouse assessed as reduction in luciferase signal in lung tissue at 5 to 15 mg/kg, ip administered thrice per week for 38 days measured 1 week post last dose by luciferase based imaging analysis; format: functional, organism-based; conditions: dose 5-15 mg/kg, time 45.0 day; how it was run: as §5
[11] = test system: MDA-MB-231; assay: Up regulation of CDH1 expression in human MDA-MB-231 cells at 50 to 200 nM measured after 48 hrs by Western blot analysis; format: functional, cell-based; conditions: dose 50-200 nM
How it was run: (§6)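 MDA-MB-231 cells exposed to compound for 48 h; lysates in 2× SDS sample buffer with orthovanadate and NaF, protein by BCA. 5–20 μg resolved on 8–15% SDS-PAGE, PVDF, BSA block, probed for E-cadherin, N-cadherin, ZEB1, vimentin; ECL detection, β-actin internal control, band densitometry. Mean ± SD (n = 3), three experiments.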

[12] = test system: MDA-MB-231; assay: Antitumor activity against human MDA-MB-231 cells xenografted in BALB/c nu mouse assessed as tumor growth inhibition at 15 mg/kg, ip administered thrice per week for 38 days by caliper method relative to control; format: functional; conditions: MDA-MB-231, ip, 912 h, time 38 day, read-out: TGI; how it was run: as §1
[13] = Selectivity ratio of IC50 for human MCF-10A cells to IC50 for human SK-HEP1 cells
How it was run: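 Cytotoxicity by SRB assay: cells seeded in 96-well plates and treated with compounds; fixed, stained with 0.4% SRB in 1% acetic acid, dye dissolved in 10 mM Tris (pH 10.0), absorbance read at 515 nm. IC50 by non-linear regression, means of at least three experiments; ratio of MCF10A IC50 to cancer-line IC50.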

[14] = test system: MDA-MB-231; assay: Antimetastatic activity against human MDA-MB-231 cells xenografted in ip dosed BALB/c nu mouse assessed as down regulation of vimentin expression in tumor tissue administered thrice per week for 38 days measured 1 week post last dose by Western blot analysis; format: functional, organism-based; conditions: dose 5-15 mg/kg, time 45.0 day; how it was run: as §4
[15] = test system: MCF-10A; assay: Cytotoxicity against human MCF-10A cells assessed as reduction in cell viability by SRB assay; format: cell-based; how it was run: as §2
[16] = test system: MDA-MB-231; assay: Down regulation of ZEB1 expression in human MDA-MB-231 cells at 50 to 200 nM measured after 48 hrs by Western blot analysis; format: functional, cell-based; conditions: dose 50-200 nM; how it was run: as §6
[17] = test system: MDA-MB-231; assay: Antiinvasive activity in human MDA-MB-231 cells assessed as reduction in cell invasion through matrigel-coated chamber after 24 hrs by diff-quik staining based microscopic analysis; format: functional; conditions: dose 50-400 nM
How it was run: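 MDA-MB-231 cells pretreated with compound (50–400 nM) for 24 h, harvested into serum-free medium and plated at 0.5–1 × 10⁶ cells/chamber on transwell inserts (8 μm pores) coated with type I collagen and 1:20 Matrigel/PBS; 30% FBS medium as chemoattractant below. After 24 h, invaded cells fixed, Diff-Quik stained, counted in 5 random fields at 200×; three separate experiments.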

[18] = test system: MDA-MB-231; assay: Down regulation of CDH2 mRNA expression in human MDA-MB-231 cells at 50 to 200 nM measured after 24 hrs by RT-PCR analysis; format: functional, cell-based; conditions: dose 50-200 nM
[19] = test system: MDA-MB-231; assay: Down regulation of CDH2 expression in human MDA-MB-231 cells at 50 to 200 nM measured after 48 hrs by Western blot analysis; format: functional, cell-based; conditions: dose 50-200 nM; how it was run: as §6

With O=C(NCC[Se][Se]CCNC(=O)/C(Cc1ccccc1)=N/O)/C(Cc1ccccc1)=N/O the inhibition in vivo at 5 mg/kg [1] was 45.5%, the IC50 [2] was 0.12 µM and the Activity [3] was “Active”. For the same compound, the Activity [4] was “Active”, the Activity [5] was “Active” and the Activity [6] was “Active”. The Activity [7] was “Dose-dependent effect”, the Activity [8] was “Dose-dependent effect” and the Activity [9] was “Active”. The Activity [10] was “Active”, the Activity [11] was “Active” and the inhibition in vivo at 15 mg/kg [12] was 55.1%. For the same compound, the “Ratio IC50” value [13] was over 100, the Activity [14] was “Dose-dependent effect” and the IC50 [15] was 18.1 µM. For the same compound, the Activity [16] was “Active”, the Activity [17] was “Dose-dependent effect” and the Activity [18] was “Active”. For the same compound, the Activity [19] was “Active”.
